Laboratory results taken from ChEMBL document CHEMBL1926515, “Synthesis and QSAR study of novel cytotoxic spiro[3H-indole-3,2'(1'H)-pyrrolo[3,4-c]pyrrole]-2,3',5'(1H,2'aH,4'H)-triones” (Eur J Med Chem, 2012).

What was measured:
Assay type in all cases: functional, cell-based
HCT-116 = assay: Cytotoxicity against human HCT116 cells after 48 hrs by sulforhodamine B assay; details: HCT-116, 48 h
Summary of the method: (§1)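 Cells were seeded at 5×10^4–10^5 per well and allowed to attach for 24 h. Cells were then fixed and SRB-stained, washed with acetic acid, and the dye was recovered in Tris-EDTA for A564. Surviving fraction = OD treated/OD control. IC50 was taken as 50% growth inhibition relative to control, from mean values. Doxorubicin served as reference.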

MCF7 = assay: Cytotoxicity against human MCF7 cells after 48 hrs by sulforhodamine B assay; details: MCF7, 48 h; summary of the method: as §1
HepG2 = assay: Cytotoxicity against human HepG2 cells after 48 hrs by sulforhodamine B assay; details: HepG2, 48 h; summary of the method: as §1

Structure (SMILES)	IC50 (HCT-116)	IC50 (MCF7)	IC50 (HepG2)
COc1ccc(N2C(=O)C3CN(C)C4(C(=O)Nc5ccc(OC)cc54)C3C2=O)cc1 (configuration not stated)	40.9 µM	42.7 µM	49.7 µM
COc1ccc2c(c1)C1(C(=O)N2)C2C(=O)N(c3ccc(F)cc3)C(=O)C2CN1C (configuration not stated)	31.3 µM	44 µM	27.7 µM
COc1ccc2c(c1)C1(C(=O)N2)C2C(=O)N(c3ccc(C)cc3)C(=O)C2CN1C (configuration not stated)	46.2 µM	46.8 µM	12.2 µM
Cc1ccc(N2C(=O)C3CN(C)C4(C(=O)Nc5ccc(Cl)cc54)C3C2=O)cc1 (configuration not stated)	> 126 µM	49.9 µM	63.2 µM
COc1ccc2c(c1)C1(C(=O)N2)C2C(=O)N(c3ccccc3)C(=O)C2CN1C (configuration not stated)	34.1 µM	44.8 µM	44.2 µM
COc1cccc2c1C(=O)c1c(O)c3c(c(O)c1C2=O)C[C@@](O)(C(=O)CO)C[C@@H]3O[C@H]1C[C@H](N)[C@H](O)[C@H](C)O1 [DOXORUBICIN]	6.86 µM		7.36 µM
COc1ccc(N2C(=O)C3CN(C)C4(C(=O)Nc5ccc(Cl)cc54)C3C2=O)cc1 (configuration not stated)	41 µM	38.1 µM	28.9 µM
Cc1ccc(N2C(=O)C3CN(C)C4(C(=O)Nc5ccccc54)C3C2=O)cc1 (configuration not stated)	46.1 µM	37.6 µM	77.1 µM
CN1CC2C(=O)N(c3ccc(F)cc3)C(=O)C2C12C(=O)Nc1ccc(Cl)cc12 (configuration not stated)	73.3 µM	89.9 µM	41.1 µM
CN1CC2C(=O)N(c3ccc(Cl)cc3)C(=O)C2C12C(=O)Nc1ccccc12 (configuration not stated)	36.8 µM	43 µM	32.4 µM
CN1CC2C(=O)N(c3ccccc3)C(=O)C2C12C(=O)Nc1ccc(Cl)cc12 (configuration not stated)	33 µM	38.7 µM	33 µM
CN1CC2C(=O)N(c3ccccc3)C(=O)C2C12C(=O)Nc1ccccc12 (configuration not stated)	63.7 µM	35.6 µM	32.9 µM
COc1ccc(N2C(=O)C3CN(C)C4(C(=O)Nc5ccccc54)C3C2=O)cc1 (configuration not stated)	53.6 µM	48 µM	72.5 µM
COc1ccc2c(c1)C1(C(=O)N2)C2C(=O)N(c3ccc(Cl)cc3)C(=O)C2CN1C (configuration not stated)	47.4 µM	38.7 µM	43.4 µM
CN1CC2C(=O)N(c3ccc(Cl)cc3)C(=O)C2C12C(=O)Nc1ccc(Cl)cc12 (configuration not stated)	35.5 µM	40.6 µM	29.2 µM
CN1CC2C(=O)N(c3ccc(F)cc3)C(=O)C2C12C(=O)Nc1ccccc12 (configuration not stated)	42.4 µM	33.9 µM	87.3 µM
